# Test results reported in ChEMBL document CHEMBL1687796, “Synthesis and spectrum of the neoglycoside ACHN-490” (2010).
# Legend:
# [1] = system: Staphylococcus aureus; experiment: Antibacterial activity against aminoglycoside-resistant Staphylococcus aureus expressing APH(2'') + AAC(6') by broth microdilution method; format: functional
# Summary of the method: (§1)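 MICs were measured by broth microdilution following CLSI guidance. The strains formed a 25-strain screening panel with diverse aminoglycoside resistance mechanisms. The panel included Gram-negative and S. aureus strains carrying key aminoglycoside-modifying enzymes, strains with altered permeability or efflux, and an armA ribosomal methyltransferase strain.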
# [2] = system: Acinetobacter; experiment: Antibacterial activity against aminoglycoside-resistant Acinetobacter spp. expressing APH(3')-6 by broth microdilution method; format: functional
# Summary of the method: (§2)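 Clinical aminoglycoside-resistant isolates were each carrying a single aminoglycoside-modifying enzyme. […] MICs were determined by CLSI broth microdilution.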
# [3] = system: Acinetobacter baumannii; experiment: Antibacterial activity against aminoglycoside-susceptible Acinetobacter baumannii by broth microdilution method; format: functional
# [4] = system: Acinetobacter baumannii; experiment: Antibacterial activity against Acinetobacter baumannii ATCC 19606 by broth microdilution method; format: functional; conditions: ATCC 19606 = CIP 70.34 = JCM 6841; summary of the method: as §1
# [5] = system: Acinetobacter calcoaceticus; experiment: Antibacterial activity against aminoglycoside-resistant Acinetobacter calcoaceticus expressing AAC(6')-1 by broth microdilution method; format: functional; summary of the method: as §2
# [6] = system: Pseudomonas aeruginosa; experiment: Antibacterial activity against Pseudomonas aeruginosa ATCC 27853 by broth microdilution method; format: functional
# [7] = system: Pseudomonas aeruginosa; experiment: Antibacterial activity against wild type Pseudomonas aeruginosa expressing efflux pump by broth microdilution method; format: functional
# Summary of the method: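 MIC was determined by CLSI broth microdilution, read in μg/ml. The strain came from a 25-strain screening panel with diverse aminoglycoside resistance mechanisms. The panel included strains with changes in permeability or efflux, key aminoglycoside-modifying enzymes and an armA methyltransferase strain.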
# [8] = system: Pseudomonas aeruginosa; experiment: Antibacterial activity against efflux pump deficient Pseudomonas aeruginosa by broth microdilution method; format: functional
# [9] = system: Pseudomonas aeruginosa; experiment: Antibacterial activity against Pseudomonas aeruginosa expressing mexXY operon by broth microdilution method; format: functional; summary of the method: as §1
# [10] = system: Pseudomonas aeruginosa; experiment: Antibacterial activity against Pseudomonas aeruginosa expressing ANT(4')-2 by broth microdilution method; format: functional; summary of the method: as §1
# [11] = system: Pseudomonas aeruginosa; experiment: Antibacterial activity against Pseudomonas aeruginosa expressing AAC(3)-1 by broth microdilution method; format: functional
# [12] = system: Pseudomonas aeruginosa; experiment: Antibacterial activity against Pseudomonas aeruginosa expressing AAC(6')-2 by broth microdilution method; format: functional
# [13] = system: Klebsiella pneumoniae; experiment: Antibacterial activity against Klebsiella pneumoniae ATCC 10031 by broth microdilution method; format: functional; summary of the method: as §1
# [14] = system: Escherichia coli; experiment: Antibacterial activity against Escherichia coli ATCC 25922 by broth microdilution method; format: functional; summary of the method: as §1
# [15] = system: Escherichia coli; experiment: Antibacterial activity against aminoglycoside-resistant Escherichia coli expressing ANT(2'')-1 by broth microdilution method; format: functional; summary of the method: as §2
# [16] = system: Escherichia coli; experiment: Antibacterial activity against aminoglycoside-resistant Escherichia coli expressing armA methylase by broth microdilution method; format: functional; summary of the method: as §1
# [17] = system: Serratia marcescens; experiment: Antibacterial activity against aminoglycoside-resistant Serratia marcescens expressing ANT(2''), AAC(6') by broth microdilution method; format: functional; summary of the method: as §1
# [18] = system: Staphylococcus aureus; experiment: microbe, parasite or virus in culture
# [19] = system: Staphylococcus aureus; experiment: microbe, parasite or virus in culture; conditions: ATCC 29213
# [20] = system: Staphylococcus aureus; experiment: microbe, parasite or virus in culture; remark: listed apart in the source
# [21] = system: Escherichia coli; experiment: Antibacterial activity against aminoglycoside-resistant Escherichia coli expressing AAC(3)-2 by broth microdilution method
# [22] = system: Escherichia coli; experiment: Antibacterial activity against aminoglycoside-resistant Escherichia coli expressing AAC(6')-1 by broth microdilution method
# [23] = system: Escherichia coli; experiment: Antibacterial activity against aminoglycoside-resistant Escherichia coli expressing APH(3')-1b by broth microdilution method
# [24] = system: Escherichia coli; experiment: Antibacterial activity against aminoglycoside-resistant Escherichia coli expressing AAC(3)-IVa by broth microdilution method
# [25] = system: Providencia stuartii; experiment: Antibacterial activity against aminoglycoside-resistant Providencia stuartii expressing AAC(2')-1 by broth microdilution method
# [26] = system: Citrobacter; experiment: Antibacterial activity against Citrobacter spp. by broth microdilution method; format: functional
# Summary of the method: (§3)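 MICs were determined by CLSI broth microdilution against clinical isolate panels that included aminoglycoside-resistant isolates. […] MIC90 was derived per group and not calculated when n was <10. Imipenem, ceftobiprole, ciprofloxacin and tigecycline MICs were also determined for the resistant isolates.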
# [27] = system: Escherichia coli; experiment: Antibacterial activity against Escherichia coli by broth microdilution method; format: functional; summary of the method: as §3
# [28] = system: Enterobacter sp.; experiment: Antibacterial activity against Enterobacter spp. by broth microdilution method; format: functional; summary of the method: as §3
# [29] = system: Klebsiella sp.; experiment: Antibacterial activity against Klebsiella spp. by broth microdilution method; format: functional; summary of the method: as §3
# [30] = system: Proteus mirabilis; experiment: Antibacterial activity against Proteus mirabilis by broth microdilution method; format: functional; summary of the method: as §3
# [31] = Antibacterial activity against indole positive Proteae by broth microdilution method; format: functional; summary of the method: as §3
# [32] = system: Serratia sp.; experiment: Antibacterial activity against Serratia spp. by broth microdilution method; format: functional; conditions: Serratia sp. (in: enterobacteria); summary of the method: as §3
# [33] = system: Acinetobacter sp.; experiment: Antibacterial activity against Acinetobacter spp. by broth microdilution method; format: functional; summary of the method: as §3
# [34] = system: Pseudomonas aeruginosa; experiment: Antibacterial activity against Pseudomonas aeruginosa by broth microdilution method; format: functional; summary of the method: as §3
# [35] = system: Staphylococcus sp.; experiment: Antibacterial activity against Staphylococcus spp. by broth microdilution method; format: functional; summary of the method: as §3
compound,measurement,setting,value
CN[C@@H]1[C@@H](O)[C@@H](O[C@@H]2[C@@H](O)[C@H](O[C@H]3OC(CN)=CC[C@H]3N)[C@@H](N)C[C@H]2N)OC[C@]1(C)O [SISOMICIN],MIC,[1],> 64 µg/mL
same,MIC,[2],0.5 µg/mL
same,MIC,[3],0.5 µg/mL
same,MIC,[4],8 µg/mL
same,MIC,[5],32 µg/mL
same,MIC,[6],0.5 µg/mL
same,MIC,[7],1 µg/mL
same,MIC,[8],0.125 µg/mL
same,MIC,[9],1 µg/mL
same,MIC,[10],1 µg/mL
same,MIC,[11],32 µg/mL
same,MIC,[12],32 µg/mL
same,MIC,[13],0.25 µg/mL
same,MIC,[14],0.5 µg/mL
same,MIC,[15],64 µg/mL
same,MIC,[16],> 64 µg/mL
same,MIC,[17],8 µg/mL
same,MIC,[18],0.25 µg/mL
same,MIC,[19],0.5 µg/mL
same,MIC,[20],1 µg/mL
same,MIC,[21],> 64 µg/mL
same,MIC,[22],32 µg/mL
same,MIC,[23],0.25 µg/mL
same,MIC,[24],32 µg/mL
same,MIC,[25],64 µg/mL
C[C@@H](O)[C@H]1C(=O)N2C(C(=O)O)=C(SCCNC=N)C[C@H]12 [IMIPENEM ANHYDROUS],MIC50,[26],0.5 µg/mL
same,MIC50,[27],0.125 µg/mL
same,MIC90,[27],0.25 µg/mL
same,MIC50,[28],1 µg/mL
same,MIC90,[28],4 µg/mL
same,MIC50,[29],0.25 µg/mL
same,MIC90,[29],> 16 µg/mL
same,MIC50,[30],4 µg/mL
same,MIC90,[30],8 µg/mL
same,MIC50,[31],1 µg/mL
same,MIC50,[32],1 µg/mL
same,MIC50,[33],2 µg/mL
same,MIC90,[33],> 16 µg/mL
same,MIC50,[34],4 µg/mL
same,MIC90,[34],16 µg/mL
CN(C)c1cc(NC(=O)CNC(C)(C)C)c(O)c2c1C[C@H]1C[C@H]3[C@H](N(C)C)C(O)=C(C(N)=O)C(=O)[C@@]3(O)C(O)=C1C2=O [TIGECYCLINE],MIC50,[26],0.5 µg/mL
same,MIC50,[27],0.25 µg/mL
same,MIC90,[27],0.5 µg/mL
same,MIC50,[28],0.5 µg/mL
same,MIC90,[28],4 µg/mL
same,MIC50,[29],1 µg/mL
same,MIC90,[29],2 µg/mL
same,MIC50,[30],4 µg/mL
same,MIC90,[30],8 µg/mL
same,MIC50,[31],2 µg/mL
same,MIC50,[32],2 µg/mL
same,MIC50,[35],0.25 µg/mL
same,MIC90,[35],0.5 µg/mL
same,MIC50,[33],2 µg/mL
same,MIC90,[33],16 µg/mL
same,MIC50,[34],16 µg/mL
same,MIC90,[34],> 16 µg/mL
